Data set [1] can be described thus: Volume of distribution in Long Evans rat at 2 mg/kg, iv administered as single bolus dose. It is filed as ADME, organism-based. Further details: dose 2 mg/kg, route intravenous. The note with it: in vivo. The essentials: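 Male Long Evans rats, single intravenous bolus 2 mg/kg, vehicle DMSO/80% PEG 200. Plasma pharmacokinetics.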
Data set [2] can be described thus: AUC (0 to infinity) in Long Evans rat at 10 mg/kg, po administered as single dose. It is filed as ADME, organism-based. Further details: dose 10 mg/kg, route oral, time infinity. As to conditions: plasma. The essentials: (§1)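 Male Long Evans rats received one oral dose of 10 mg/kg, formulated in 2% Tween/0.5% methyl cellulose in water. Plasma pharmacokinetic parameters were derived from this single dose.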

In data set [3] the test system is Rattus norvegicus. The experiment in a line: Toxicity in rat assessed as epithelial hyperplasia at 600 mg/kg/day administered for 14 days as repeat dose. It is filed as organism-based. The note with it: in vivo, 336 h.
Data set [4] in a line: Cmax in Long Evans rat at 10 mg/kg, po administered as single dose. The format is ADME, organism-based. The arrangement: dose 10 mg/kg, route oral. As to conditions: in vivo. The essentials:
as §1

A short description of data set [5]: Clearance in beagle dog at 2 mg/kg, iv administered as single bolus dose. The arrangement: dose 2 mg/kg, route intravenous. It is filed as ADME, organism-based, Canis lupus familiaris. As to conditions: in vivo. Summed up: (§2)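 Male beagle dogs received a single intravenous bolus dose of 2 mg/kg. Plasma clearance, volume of distribution and elimination half-life were determined.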

Data set [6] relates to Canis familiaris. The experiment in a line: Toxicity in dog assessed as QTc prolongation at 20 mg/kg/day administered for 14 days as repeat dose. It is filed as organism-based, Canis lupus familiaris. The note with it: in vivo, 336 h. The essentials: (§3)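 Dogs dosed for 14 days in a repeat-dose toxicity study at 20, 60 and 120 mg/kg/day. Clinical signs and QTc monitored.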

In data set [7] the test system is Salmonella typhimurium. The experiment in a line: Mutagenic activity in Salmonella typhimurium assessed as revertants by Ames test. The format is toxicity, organism-based. The note with it: salmonella enterica subsp. enterica serovar typhimurium. The essentials: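 Screening Ames bacterial reverse mutation assay in Salmonella typhimurium, run at multiple dosages.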

Data set [8] can be described thus: Oral bioavailability in Long Evans rat at 10 mg/kg administered as single dose. It is filed as ADME, organism-based. As to conditions: in vivo. Summed up: as §1
Data set [9] relates to Canis familiaris. The experiment in a line: Toxicity in dog assessed as arrhythmia at 20 mg/kg/day administered for 14 days as repeat dose. The note with it: in vivo, 336 h. It is filed as organism-based, Canis lupus familiaris. Summed up: as §3
A short description of data set [10]: Terminal half life in Long Evans rat at 10 mg/kg, po administered as single dose. The note with it: in vivo, read-out: beta t1/2 (converted). The arrangement: dose 10 mg/kg, route oral. It is filed as ADME, organism-based. The essentials: (§4)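 Male Long Evans rats, single oral dose 10 mg/kg in 2% Tween/0.5% methyl cellulose in water. Plasma pharmacokinetics.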

The nature of data set [11]: Elimination half life in Long Evans rat at 2 mg/kg, iv administered as single bolus dose. It is filed as ADME, organism-based. The arrangement: dose 2 mg/kg, route intravenous. As to conditions: in vivo, read-out: beta t1/2 (converted). The essentials:
(§5)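 Male Long Evans rats were given a single intravenous bolus of 2 mg/kg in DMSO/80% PEG 200. Clearance, volume of distribution and elimination half-life were derived.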

Data set [12] is described as follows: Oral bioavailability in beagle dog at 10 mg/kg administered as single dose. It is filed as ADME, organism-based, Canis lupus familiaris. As to conditions: in vivo.
Data set [13] has as its system Rattus norvegicus. The experiment in a line: Reversal of time-induced cognitive deficit in po dosed rats by novel object recognition test. The format is functional. The note with it: read-out: MED.
The nature of data set [14]: Toxicity in dog. The note with it: in vivo. The format is organism-based, Canis lupus familiaris. Summed up: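 14-day repeat-dose study in dogs at 20, 60 and 120 mg/kg/day, with clinical observation including cardiac rhythm and QTc; maximum tolerated dose derived from findings across dose groups.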
Data set [15] deals with Canis familiaris. Description: Toxicity in dog assessed as convulsions at >/= 60 mg/kg/day administered for 14 days as repeat dose. It is filed as organism-based, Canis lupus familiaris. As to conditions: in vivo, 336 h. The essentials: as §3
Data set [16] in a line: Toxicity in rat. The note with it: in vivo. It is filed as organism-based. The essentials:
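14-day repeat-dose study in rats at 60, 200 and 600 mg/kg/day, with clinical observation and tissue findings; maximum tolerated dose derived from findings across dose groups.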

The nature of data set [17]: Volume of distribution in beagle dog at 2 mg/kg, iv administered as single bolus dose. Further details: dose 2 mg/kg, route intravenous. As to conditions: in vivo. It is filed as ADME, organism-based, Canis lupus familiaris. The essentials:
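Male beagle dogs, single intravenous bolus 2 mg/kg. Plasma pharmacokinetics.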

Data set [18] is described as follows: Elimination half life in beagle dog at 2 mg/kg, iv administered as single bolus dose. It is filed as ADME, organism-based, Canis lupus familiaris. The arrangement: dose 2 mg/kg, route intravenous. As to conditions: in vivo, read-out: beta t1/2 (converted). Summed up: as §2
Data set [19] relates to Rattus norvegicus. Description: Toxicity in rat assessed as respiratory distress at 600 mg/kg/day administered for 14 days as repeat dose. The format is organism-based. As to conditions: in vivo, 336 h.
Data set [20] is described as follows: Clearance in Long Evans rat at 2 mg/kg, iv administered as single bolus dose. The format is ADME, organism-based. Further details: dose 2 mg/kg, route intravenous. The note with it: in vivo. Summed up: as §5
Data set [21] relates to Mus musculus. The experiment in a line: Reversal of MK-801-induced memory deficit in po dosed mice at measured after 24 hrs by social odor recognition test. The note with it: read-out: MED.
Data set [22] in a line: Tmax in Long Evans rat at 10 mg/kg, po administered as single dose. It is filed as ADME, organism-based. The arrangement: dose 10 mg/kg, route oral. The note with it: in vivo. The essentials:
as §4

Data set [23] deals with Histamine H3 receptor (Homo sapiens, UniProt Q9Y5N1). The experiment in a line: Displacement of [3H]-(R)-alpha-methylhistamine from human H3 receptor expressed in HEK293T cells after 120 mins by scintillation counting. The format is cell-based, HEK-293T. (Loss of bound radioactivity is the signal in a displacement assay; it reports binding, not function.)
The target in data set [24] is Histamine H3 receptor (Rattus norvegicus, UniProt Q9QYN8). The experiment in a line: Displacement of [3H]-(R)-alpha-methylhistamine from rat H3 receptor expressed in HEK293T cells after 120 mins by scintillation counting. The format is cell-based, HEK-293T.
Data set [25] has as its target CYP3A4 (Homo sapiens, UniProt P08684). The experiment in a line: Inhibition of CYP3A4 at 3 uM. The format is ADME.

For orientation: Vd means a proportionality between amount in the body and measured concentration, not a real space. Higher therefore signals wide distribution into tissue. One may read the AUC(0-inf) as total exposure, with the tail of the curve extrapolated. Low values mean low exposure, high ones high exposure. For orientation: Cmax means the maximum level reached in the sampled fluid or tissue. In general, clearance refers to the volume of plasma or blood freed of the substance per unit of time. Lower therefore signals a low capacity for elimination. The term bioavailability denotes the share of a dose that reaches the circulation, judged against a reference dose that is usually intravenous. Broadly, the Tmax is the time from dosing to the highest level. The Ki is a dissociation constant, usually derived from enzyme kinetics or from competition with a known ligand. As a reminder, the inhibition is the percentage by which the read-out fell short of the control. Higher therefore signals strong suppression.

Sequence of Histamine H3 receptor (Rattus norvegicus, UniProt Q9QYN8) (Q9QYN8 whole entry): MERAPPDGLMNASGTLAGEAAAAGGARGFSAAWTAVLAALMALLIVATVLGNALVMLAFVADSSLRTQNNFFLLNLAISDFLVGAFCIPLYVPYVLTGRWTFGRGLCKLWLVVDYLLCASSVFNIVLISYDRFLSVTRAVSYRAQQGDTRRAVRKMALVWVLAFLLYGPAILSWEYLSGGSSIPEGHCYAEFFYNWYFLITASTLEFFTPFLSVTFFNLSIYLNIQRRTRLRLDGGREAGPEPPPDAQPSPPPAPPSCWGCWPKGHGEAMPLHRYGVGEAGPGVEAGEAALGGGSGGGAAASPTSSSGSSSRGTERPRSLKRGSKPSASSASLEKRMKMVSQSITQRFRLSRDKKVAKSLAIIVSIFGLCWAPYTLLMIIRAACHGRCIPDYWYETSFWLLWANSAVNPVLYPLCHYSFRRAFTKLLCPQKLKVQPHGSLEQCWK
Sequence of CYP3A4 (P08684 whole entry): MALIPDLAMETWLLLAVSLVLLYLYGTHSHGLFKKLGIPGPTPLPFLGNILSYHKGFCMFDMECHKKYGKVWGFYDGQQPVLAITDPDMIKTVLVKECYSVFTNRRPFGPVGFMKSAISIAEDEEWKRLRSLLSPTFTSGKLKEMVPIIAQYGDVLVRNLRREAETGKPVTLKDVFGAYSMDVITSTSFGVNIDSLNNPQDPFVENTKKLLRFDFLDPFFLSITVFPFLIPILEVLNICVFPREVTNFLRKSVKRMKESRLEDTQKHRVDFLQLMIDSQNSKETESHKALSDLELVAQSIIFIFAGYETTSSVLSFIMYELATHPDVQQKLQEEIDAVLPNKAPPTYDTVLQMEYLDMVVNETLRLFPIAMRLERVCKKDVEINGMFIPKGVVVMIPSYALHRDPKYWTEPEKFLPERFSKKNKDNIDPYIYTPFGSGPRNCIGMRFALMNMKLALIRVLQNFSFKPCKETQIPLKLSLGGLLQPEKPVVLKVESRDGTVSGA
Sequence of Histamine H3 receptor (Homo sapiens, UniProt Q9Y5N1) (Q9Y5N1 whole entry): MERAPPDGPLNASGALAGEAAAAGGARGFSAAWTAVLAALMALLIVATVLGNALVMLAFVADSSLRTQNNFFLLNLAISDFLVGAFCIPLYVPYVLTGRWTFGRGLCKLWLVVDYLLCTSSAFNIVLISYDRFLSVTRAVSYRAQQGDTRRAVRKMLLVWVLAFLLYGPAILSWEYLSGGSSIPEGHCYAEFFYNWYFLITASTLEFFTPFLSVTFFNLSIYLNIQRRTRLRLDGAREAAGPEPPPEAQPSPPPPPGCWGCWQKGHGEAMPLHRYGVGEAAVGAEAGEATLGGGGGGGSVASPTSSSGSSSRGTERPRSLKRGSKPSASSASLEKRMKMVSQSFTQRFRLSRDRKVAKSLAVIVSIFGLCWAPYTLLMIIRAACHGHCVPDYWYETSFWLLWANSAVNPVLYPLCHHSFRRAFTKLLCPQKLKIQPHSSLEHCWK

For the molecule `CN(C)C(=O)c1ccc(-c2ccc3c(c2)CCN(CCN2CCCC2)C3=O)cc1.Cl`, the distribution volume (Vd) in [1] was found to be 2.1 L/kg; in [17], 3.1 L/kg. In data set [2], this molecule gave an AUC(0-inf) of 1650 ng·h/mL. Besides, the Activity entry in data set [3] is listed as “Toxic”; in data set [6], “Toxic”; in data set [7] it was “Non-toxic”; in [9], “Toxic”; in data set [15], “Toxic”; in [19] it was “Toxic”. In addition, the Cmax in data set [4] worked out at 989 ng/mL. The clearance in data set [5] turned out to be 23 mL/min/kg; in data set [20] it was 87 mL/min/kg. Also, the bioavailability was 85% in data set [8] and 57% in [12]. In addition, the half-life in [10] was 48 min; in [11], 18 min; in [18] it was 96 min. Besides, the minimal effective dose in data set [13] and in [21] was 1 mg/kg throughout. Further, the values for the MTD in data set [14] and in [16] were 20 mg/kg/day and 200 mg/kg/day, respectively. In data set [22], the Tmax was found to be 18 min.
For `O=C1c2ccc(-c3ccc(F)cc3)cc2CCN1CCN1CCCCCC1`, the values for the Ki in data set [23] and in data set [24] were 5.7 nM and 47 nM, respectively. Moreover, the inhibition at 3 µM in data set [25] came to 47%.

(Values after ChEMBL document CHEMBL2029265, “2-(Pyrrolidin-1-yl)ethyl-3,4-dihydroisoquinolin-1(2H)-one derivatives as potent and selective histamine-3 receptor antagonists” (J Med Chem, 2012).)
